Here are results for 17 compounds from ChEMBL document CHEMBL4390684, “The synthesis of 4,6-diaryl-2-pyridones and their bioactivation in CYP1 expressing breast cancer cells” (Bioorg Med Chem Lett, 2019).

Molecules are shown by their SMILES.

What is called IC50 is the midpoint of a concentration-inhibition curve.

One data set concerns MDA-MB-468. Kind of data set: Antiproliferative activity against ER negative human MDA-MB-468 cells expressing CYP1A1 and CYP1B1 assessed as reduction in cell viability measured after 96 hrs by MTT assay. Format: functional, cell-based. Particulars: MDA-MB-468, 96 h. In a few lines: (§1)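 Antiproliferative IC50 values were determined in MCF-7, MDA-MB-468, TCDD-treated MCF-7 (high CYP1A1 expression) and non-tumour MCF-10A breast cells. Each value is the mean of two independent experiments run in quadruplicate.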
Background: Formazan colour is commonly taken as a measure of viable cells.

Data set [1] concerns MCF7. Kind of data set: Activation factor, ratio of antiproliferative IC50 of ER positive human MCF7 cells expressing low level of CYP to antiproliferative IC50 of […]-induced ER positive human MCF7 cells expressing CYP1A1. It is filed as functional.
Another data set relates to MCF-10A. Kind of data set: Cytotoxicity against human MCF10A cells assessed as reduction in cell viability after 96 hrs by MTT assay. It is filed as cell-based. In a few lines: as §1
Data set [2] can be described thus: Selectivity index, ratio of IC50 for human MCF10A cells to IC50 for human MDA-MB-468 cells expressing CYP1A1 and CYP1B1. It is filed as toxicity. Particulars: read-out: Ratio IC50.
Data set [3] concerns MCF7. Kind of data set: Antiproliferative activity against ER positive human MCF7 cells expressing low level of CYP assessed as reduction in cell viability measured after 96 hrs by MTT assay. Format: functional, cell-based. Particulars: MCF7, 96 h. In a few lines: as §1
Data set [4] concerns MCF7. Kind of data set: Antiproliferative activity against […]-induced ER positive human MCF7 cells expressing CYP1A1 assessed as reduction in cell viability after 96 hrs by MTT assay. It is filed as functional, cell-based. Particulars: MCF7, 96 h. In a few lines: as §1

Take `COc1ccc(-c2cc(-c3ccc4c(c3)OCO4)[nH]c(=O)c2)c(OC)c1`: the IC50 in the data set with MDA-MB-468 was 6 µM; in the data set on MCF-10A, 80 µM; in the data set with MCF7 [3] it was 18 µM; with MCF7 [4] it was 1 µM. In the data set with MCF7 [1], the “Ratio IC50” value was determined as 18. In addition, in data set [2], the selectivity ratio turned out to be 13.
`COc1ccc(-c2cc(-c3ccc4c(c3)OCO4)cc(=O)[nH]2)cc1OC`: the IC50 in the data set on MDA-MB-468 was 0.41 µM; in the data set with MCF-10A, greater than 100 µM; with MCF7 [3], greater than 100 µM; in the data set with MCF7 [4], greater than 100 µM. Besides, in data set [2], the selectivity ratio was greater than 244.
Consider `COc1ccc(-c2cc(-c3ccc(OC)cc3OC)[nH]c(=O)c2)c(OC)c1`, for which the concentration for half-maximal inhibition (IC50) in the data set with MDA-MB-468 is 5 µM; in the data set on MCF-10A it was 5 µM; in the data set with MCF7 [3] it was 9 µM; in the data set on MCF7 [4] it was 4.5 µM. Also, in the data set on MCF7 [1], the “Ratio IC50” value stood at 2. Further, the selectivity ratio in data set [2] was 1.
As for `COc1ccc(-c2cc(-c3ccc4c(c3)OCCO4)cc(=O)[nH]2)c(OC)c1`, the half-inhibitory concentration (IC50) with MDA-MB-468 came to 0.5 µM; in the data set on MCF-10A it was 6 µM; in the data set on MCF7 [3] it was 2.5 µM; in the data set on MCF7 [4], 3 µM. Further, in the data set on MCF7 [1], the “Ratio IC50” value is on record as 0.8. The selectivity ratio in data set [2] was determined as 12.
Turning to `O=c1cc(-c2ccc3c(c2)OCO3)cc(-c2ccc(Cl)cc2Cl)[nH]1`, the IC50 with MDA-MB-468 is 60 µM; in the data set on MCF-10A, greater than 100 µM; in the data set on MCF7 [3], 85 µM; in the data set with MCF7 [4] it was 70 µM. For the same compound, in the data set on MCF7 [1], the “Ratio IC50” value is recorded as 1.2. Also, the selectivity ratio in data set [2] is greater than 1.7.
On to `COc1ccc(-c2cc(-c3ccc4c(c3)OCO4)cc(=O)[nH]2)c(OC)c1OC`, for which the IC50 in the data set with MDA-MB-468 was 8 µM; with MCF-10A, greater than 100 µM; in the data set with MCF7 [3] it was 12 µM; with MCF7 [4], 10 µM. In addition, the “Ratio IC50” value in the data set on MCF7 [1] was found to be 1.2. The selectivity ratio in data set [2] was greater than 12.5.
Consider `COc1ccc(OC)c(-c2cc(-c3ccc4c(c3)OCO4)cc(=O)[nH]2)c1`, for which the IC50 is 0.02 µM with MDA-MB-468, 5 µM with MCF-10A, 2 µM with MCF7 [3] and 0.02 µM with MCF7 [4]. The “Ratio IC50” value in the data set on MCF7 [1] turned out to be 100. Moreover, the selectivity ratio in data set [2] came out at 250.
Consider `COc1cc(OC)cc(-c2cc(-c3ccc4c(c3)OCO4)cc(=O)[nH]2)c1`, for which the IC50 in the data set on MDA-MB-468 is 0.35 µM; with MCF-10A, 0.7 µM; in the data set with MCF7 [3], 0.4 µM; in the data set on MCF7 [4], 0.2 µM. The “Ratio IC50” value with MCF7 [1] was 2. In addition, in data set [2], the selectivity ratio worked out at 2.
For `COc1ccc(-c2cc(-c3ccc(OC)cc3OC)[nH]c(=O)c2)cc1`, the IC50 in the data set with MDA-MB-468 was determined as 0.08 µM; in the data set on MCF-10A, 1.6 µM; with MCF7 [3] it was 0.5 µM; with MCF7 [4], 0.2 µM. In addition, the “Ratio IC50” value in the data set with MCF7 [1] came to 2.5. Also, the selectivity ratio in data set [2] is 20.
Turning to `COc1ccc(-c2cc(-c3ccc4c(c3)OCO4)cc(=O)[nH]2)cc1`, the IC50 in the data set on MDA-MB-468 is 1 µM; in the data set with MCF-10A, greater than 100 µM; in the data set on MCF7 [3], greater than 100 µM; with MCF7 [4], greater than 100 µM. Besides, the selectivity ratio in data set [2] is greater than 100.
`COc1ccc(-c2cc(-c3ccc(OC)c(OC)c3)cc(=O)[nH]2)c(OC)c1`: the 50% inhibitory concentration (IC50) in the data set with MDA-MB-468 worked out at 0.5 µM; with MCF-10A, 50 µM; in the data set on MCF7 [3], 1 µM; in the data set on MCF7 [4] it was 0.4 µM. The “Ratio IC50” value in the data set with MCF7 [1] is recorded as 2.5. Also, the selectivity ratio in data set [2] was found to be 100.
For `COc1cc(-c2cc(-c3ccc4c(c3)OCO4)cc(=O)[nH]2)cc(OC)c1OC`, the IC50 in the data set with MDA-MB-468 is 50 µM; in the data set on MCF-10A, greater than 100 µM; in the data set on MCF7 [3] it was greater than 100 µM; in the data set on MCF7 [4], 0.2 µM. For the same compound, in the data set with MCF7 [1], the “Ratio IC50” value is on record as greater than 500. Moreover, in data set [2], the selectivity ratio was greater than 2.
As for `CCCOc1ccc(-c2cc(-c3ccc(OC)c(OC)c3)[nH]c(=O)c2)cc1`, the IC50 was found to be 0.18 µM in the data set with MDA-MB-468, 70 µM in the data set with MCF-10A, 60 µM in the data set on MCF7 [3] and 20 µM with MCF7 [4]. In the data set with MCF7 [1], the “Ratio IC50” value was determined as 3. The selectivity ratio in data set [2] turned out to be 389.
Consider `O=c1cc(-c2ccc3c(c2)OCO3)cc(-c2ccccc2)[nH]1`, for which the IC50 came out at 0.8 µM in the data set with MDA-MB-468, 2.5 µM in the data set with MCF-10A, 1.6 µM with MCF7 [3] and 0.8 µM with MCF7 [4]. The “Ratio IC50” value with MCF7 [1] is recorded as 2. Moreover, the selectivity ratio in data set [2] worked out at 3.1.
On to `COc1ccccc1-c1cc(-c2ccc3c(c2)OCO3)cc(=O)[nH]1`, for which the IC50 was found to be 0.7 µM in the data set with MDA-MB-468, 28 µM in the data set on MCF-10A, 7 µM in the data set on MCF7 [3] and 3.5 µM in the data set with MCF7 [4]. Besides, the “Ratio IC50” value in the data set with MCF7 [1] is on record as 2. For the same compound, the selectivity ratio in data set [2] was found to be 40.
Take `CCCOc1ccc(-c2cc(-c3ccc(OC)cc3OC)[nH]c(=O)c2)cc1`: the IC50 with MDA-MB-468 was 0.4 µM; in the data set on MCF-10A, 50 µM; in the data set on MCF7 [3] it was 45 µM; with MCF7 [4] it was 9 µM. In addition, in the data set on MCF7 [1], the “Ratio IC50” value is 5. For the same compound, the selectivity ratio in data set [2] came out at 125.
As for `COc1ccc(/C=C\c2cc(OC)c(OC)c(OC)c2)cc1O` [COMBRETASTATIN A4], the IC50 was 0.003 µM in the data set with MDA-MB-468, 0.0016 µM with MCF-10A and 0.002 µM in the data set on MCF7 [4]. In addition, the “Ratio IC50” value in the data set with MCF7 [1] turned out to be 1. In data set [2], the selectivity ratio was 0.53.
